This is an account of results in ChEMBL document CHEMBL3407415, “Synthesis and anticancer activities of ceritinib analogs modified in the terminal piperidine ring” (Eur J Med Chem, 2015).

Active and inactive are the calls of the source. The rule behind the calls is not given here.

Series [1] has as its system NCI-H2228. The series can be described thus: Cytotoxicity against human NCI-H2228 cells assessed as cell viability after 72 hrs by MTS assay. Format: functional, cell-based. As to conditions: NCI-H2228, 72 h. In outline: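 H2228 cells seeded and grown 24 h, then exposed in triplicate to a range of concentrations for 72 h at 37 °C, 5% CO₂. MTS (5 mg/mL solution) added for 4 h, medium removed, plates shaken, absorbance read at 570 nm. Inhibition computed against controls. IC50 = concentration giving 50% growth inhibition.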
In general terms: Tetrazolium dyes change colour on reduction, which living cells bring about.

Series [2] has as its system Rattus norvegicus. The series can be described thus: Toxicity in Rowett nude rat xenografted with human NCI-H2228 cells assessed as body weight reduction at 38.28 mg/kg/day, po administered for 14 days measured during compound treatment. Format: organism-based. Further details: route oral. As to conditions: in vivo, 336 h. A digest of the protocol: (§1)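 H2228 xenograft-bearing RNU nude rats (n = 6 per group, mean starting tumour 150 mm³) given daily oral gavage in 0.5% MC/0.5% Tween 80, 10 μL/g, for 14 consecutive days. Body weight tracked regularly throughout dosing.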
On the technique in general: A xenograft is tissue or cells of one species grown in another, often human tumour cells in immunodeficient mice.

Series [3] has as its system Rattus norvegicus. The series can be described thus: Prodrug conversion in Sprague-Dawley rat assessed as release of ceritinib in plasma at 38.28 mg/kg, po measured over 24 hrs by HPLC analysis. The format is ADME, organism-based. Details: dose 38.28 mg/kg, route oral. As to conditions: in vivo. A digest of the protocol: (§2)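 Male SD rats, 200–220 g, randomized into three groups (n = 4). Single oral gavage dose in 0.5% MC/0.5% Tween 80 at 10 μL/g. Plasma sampled at 0.5, 1, 3, 5, 8 and 24 h, deproteinized with ethyl acetate, vortexed and centrifuged at 4000 rpm for 5 min. Organic phase analysed for ceritinib by HPLC.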

Series [4] concerns NCI-H2228. Nature of the series: Antitumor activity against human NCI-H2228 cells xenografted in Rowett nude rat assessed as tumor growth inhibition at 38.28 mg/kg/day, po administered for 14 days measured on day 15 relative to vehicle-treated control. As to conditions: read-out: TGI. The format is functional. A digest of the protocol:
(§3)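 RNU nude rats carrying H2228 tumours, randomized at mean tumour size 150 mm³ (n = 6 per group). Dosed by oral gavage, vehicle 0.5% MC/0.5% Tween 80, 10 μL/g body weight, daily for 14 days starting day 15 post-implant. Tumour volume = ab²/2. Rats killed after 14 days and tumours excised and weighed. Inhibition = (control mean tumour weight − treated mean)/control mean × 100%.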

The subject of series [5] is Rattus norvegicus. The series can be described thus: Prodrug conversion in Sprague-Dawley rat assessed as release of ceritinib in plasma at 36.24 mg/kg, po measured over 24 hrs by HPLC analysis. The following applies: in vivo. Details: dose 36.24 mg/kg, route oral. The format is ADME, organism-based. A digest of the protocol: as §2
The test system of series [6] is Rattus norvegicus. Nature of the series: Toxicity in Rowett nude rat xenografted with human NCI-H2228 cells assessed as body weight reduction at 36.24 mg/kg/day, po administered for 14 days measured during compound treatment. Further details: route oral. As to conditions: in vivo, 336 h. Format: organism-based. A digest of the protocol:
as §1

The subject of series [7] is NCI-H2228. The series can be described thus: Antitumor activity against human NCI-H2228 cells xenografted in Rowett nude rat assessed as tumor growth inhibition at 36.24 mg/kg/day, po administered for 14 days measured on day 15. The format is functional, organism-based. In outline:
as §3

Series [8] has as its system NCI-H2228. The series can be described thus: Antitumor activity against human NCI-H2228 cells xenografted in Rowett nude rat assessed as tumor growth inhibition at 30 mg/kg/day, po administered for 14 days measured on day 15. Format: functional, organism-based. In outline:
as §3

The next series deals with Plasma. The series can be described thus: Drug uptake in Sprague-Dawley rat plasma at 25 mg/kg, po measured over 24 hrs by HPLC analysis. Format: ADME, organism-based. Details: dose 25 mg/kg, route oral. As to conditions: in vivo. In outline:
as §2

On to `Cc1cc(Nc2ncc(Cl)c(Nc3ccccc3S(=O)(=O)C(C)C)n2)c(OC(C)C)cc1C1CCN(P(=O)(Oc2ccccc2)Oc2ccccc2)CC1`, for which the IC50 in the series with NCI-H2228 [1] worked out at 14400 nM.
As to `Cc1cc(Nc2ncc(Cl)c(Nc3ccccc3S(=O)(=O)C(C)C)n2)c(OC(C)C)cc1C1CCN(C(=O)OCOP(=O)(OCc2ccccc2)OCc2ccccc2)CC1`, in the series on NCI-H2228 [1], the IC50 stood at 1040 nM.
The same measure, in the same setting: to `COC(=O)N1CCC(c2cc(OC(C)C)c(Nc3ncc(Cl)c(Nc4ccccc4S(=O)(=O)C(C)C)n3)cc2C)CC1` belongs 1110 nM.
For `Cc1cc(Nc2ncc(Cl)c(Nc3ccccc3S(=O)(=O)C(C)C)n2)c(OC(C)C)cc1C1CCN(C(=O)OCOP(=O)(O)O)CC1`, the Activity result in the series on Rattus norvegicus [2] is reported as “Non-toxic”. The Drug metabolism entry in the series with Rattus norvegicus [3] is reported as “metabolite_notdetected”. The inhibition in vivo at 38.28 mg/kg/day in the series with NCI-H2228 [4] came out at 80%. Further, the IC50 with NCI-H2228 [1] amounted to 24 nM.
`CCC(C)OC(=O)N1CCC(c2cc(OC(C)C)c(Nc3ncc(Cl)c(Nc4ccccc4S(=O)(=O)C(C)C)n3)cc2C)CC1` (stereo not given): the half-maximal inhibitory concentration (IC50) with NCI-H2228 [1] is 7400 nM.
With `CCOC(=O)N1CCC(c2cc(OC(C)C)c(Nc3ncc(Cl)c(Nc4ccccc4S(=O)(=O)C(C)C)n3)cc2C)CC1`, the half-inhibitory concentration (IC50) with NCI-H2228 [1] amounted to 1200 nM.
Consider `CC(=O)OCOC(=O)N1CCC(c2cc(OC(C)C)c(Nc3ncc(Cl)c(Nc4ccccc4S(=O)(=O)C(C)C)n3)cc2C)CC1`, for which, in the series with Rattus norvegicus [5], the Drug metabolism result was “metabolite_notdetected”. The Activity result with Rattus norvegicus [6] was “Non-toxic”. Besides, in the series on NCI-H2228 [1], the half-inhibitory concentration (IC50) was found to be 120 nM. For the same compound, in the series on NCI-H2228 [7], the TGI entry is “inactive”.
For the compound `CCCCCOC(=O)N1CCC(c2cc(OC(C)C)c(Nc3ncc(Cl)c(Nc4ccccc4S(=O)(=O)C(C)C)n3)cc2C)CC1`, in the series on NCI-H2228 [1], the concentration for half-maximal inhibition (IC50) came out at 67200 nM.
With `Cc1cc(Nc2ncc(Cl)c(Nc3ccccc3S(=O)(=O)C(C)C)n2)c(OC(C)C)cc1C1CCNCC1` [CERITINIB], the TGI entry in the series on NCI-H2228 [8] is “Active”. In the series on Plasma, the Drug uptake entry was “Active”. Besides, the IC50 in the series with NCI-H2228 [1] turned out to be 103 nM.
Regarding `CCOP(=O)(OCC)N1CCC(c2cc(OC(C)C)c(Nc3ncc(Cl)c(Nc4ccccc4S(=O)(=O)C(C)C)n3)cc2C)CC1`, the half-maximal inhibitory concentration (IC50) in the series with NCI-H2228 [1] turned out to be 571 nM.
Still for that read-out and setting: as for `Cc1cc(Nc2ncc(Cl)c(Nc3ccccc3S(=O)(=O)C(C)C)n2)c(OC(C)C)cc1C1CCN(P(=O)(O)OCc2ccccc2)CC1`, the figure is 57.4 nM.
Same read-out and setting: to `Cc1cc(Nc2ncc(Cl)c(Nc3ccccc3S(=O)(=O)C(C)C)n2)c(OC(C)C)cc1C1CCN(P(=O)(OCc2ccccc2)OCc2ccccc2)CC1` belongs 2690 nM.

A word on the IC50: it is the point on the concentration scale where inhibition reaches its midpoint.
